According to ChEMBL document CHEMBL4014314, “Rational Design of Bisubstrate-Type Analogues as Inhibitors of DNA Methyltransferases in Cancer Cells” (J Med Chem, 2017):
The source made the active and inactive calls. The calls are words filed in the database; no cut-off is given here.

How the values were obtained:
[1] = target: T1, DNA (cytosine-5)-methyltransferase 3A (Homo sapiens, UniProt Q9Y6K1); experiment: Inhibition of human DNMT3A catalytic domain using AdoMet assessed as reduction of methylation in 5'-biotin/3' 6-carboxyfluorescein labeled DNA duplex at CpG site after 1 hr by fluorescence assay
T1 sequence (Q9Y6K1 whole entry, looked up, the tested form may be a part): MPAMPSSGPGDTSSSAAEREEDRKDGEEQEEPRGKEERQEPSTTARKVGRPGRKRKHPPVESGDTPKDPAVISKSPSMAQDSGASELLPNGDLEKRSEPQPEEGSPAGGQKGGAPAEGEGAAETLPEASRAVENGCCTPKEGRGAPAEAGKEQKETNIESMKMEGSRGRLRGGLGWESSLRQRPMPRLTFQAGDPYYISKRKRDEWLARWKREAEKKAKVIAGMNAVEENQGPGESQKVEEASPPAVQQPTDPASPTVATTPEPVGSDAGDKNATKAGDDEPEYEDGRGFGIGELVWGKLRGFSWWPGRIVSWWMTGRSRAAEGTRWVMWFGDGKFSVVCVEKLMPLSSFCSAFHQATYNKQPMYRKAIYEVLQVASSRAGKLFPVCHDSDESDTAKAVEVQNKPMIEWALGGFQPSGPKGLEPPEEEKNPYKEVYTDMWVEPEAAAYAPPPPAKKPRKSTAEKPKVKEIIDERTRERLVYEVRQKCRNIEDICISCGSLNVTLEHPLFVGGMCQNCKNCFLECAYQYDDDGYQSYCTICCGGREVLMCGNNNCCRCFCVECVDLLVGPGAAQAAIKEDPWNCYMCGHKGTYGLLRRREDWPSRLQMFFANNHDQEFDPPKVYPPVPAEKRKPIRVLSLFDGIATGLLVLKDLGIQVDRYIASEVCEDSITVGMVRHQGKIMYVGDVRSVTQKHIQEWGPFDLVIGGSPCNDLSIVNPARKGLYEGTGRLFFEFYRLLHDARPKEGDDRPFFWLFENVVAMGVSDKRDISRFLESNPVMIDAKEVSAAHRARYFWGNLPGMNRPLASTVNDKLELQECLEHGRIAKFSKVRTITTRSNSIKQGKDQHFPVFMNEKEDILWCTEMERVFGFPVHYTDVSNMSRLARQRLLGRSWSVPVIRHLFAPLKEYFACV
How it was run: (§1)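 Human full-length DNMT1 and catalytic DNMT3A tested for methylation of a DNA duplex; the paper gives assay details elsewhere. EC50 from a sigmoid dose-response fit with variable Hill slope; reported as median with SE from at least two independent experiments for DNMT1 and three for DNMT3A; DNMT3A curves run in technical duplicates.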

[2] = target: T2, DNA (cytosine-5)-methyltransferase 1 (Homo sapiens, UniProt P26358); experiment: Inhibition of full length His-tagged human DNMT1 using SAM/[methyl-3H]SAM assessed as reduction of methylation in biotinylated hemimethylated DNA duplex at 100 uM after 1 hr by scintillation counting method relative to control
T2 sequence (P26358 whole entry): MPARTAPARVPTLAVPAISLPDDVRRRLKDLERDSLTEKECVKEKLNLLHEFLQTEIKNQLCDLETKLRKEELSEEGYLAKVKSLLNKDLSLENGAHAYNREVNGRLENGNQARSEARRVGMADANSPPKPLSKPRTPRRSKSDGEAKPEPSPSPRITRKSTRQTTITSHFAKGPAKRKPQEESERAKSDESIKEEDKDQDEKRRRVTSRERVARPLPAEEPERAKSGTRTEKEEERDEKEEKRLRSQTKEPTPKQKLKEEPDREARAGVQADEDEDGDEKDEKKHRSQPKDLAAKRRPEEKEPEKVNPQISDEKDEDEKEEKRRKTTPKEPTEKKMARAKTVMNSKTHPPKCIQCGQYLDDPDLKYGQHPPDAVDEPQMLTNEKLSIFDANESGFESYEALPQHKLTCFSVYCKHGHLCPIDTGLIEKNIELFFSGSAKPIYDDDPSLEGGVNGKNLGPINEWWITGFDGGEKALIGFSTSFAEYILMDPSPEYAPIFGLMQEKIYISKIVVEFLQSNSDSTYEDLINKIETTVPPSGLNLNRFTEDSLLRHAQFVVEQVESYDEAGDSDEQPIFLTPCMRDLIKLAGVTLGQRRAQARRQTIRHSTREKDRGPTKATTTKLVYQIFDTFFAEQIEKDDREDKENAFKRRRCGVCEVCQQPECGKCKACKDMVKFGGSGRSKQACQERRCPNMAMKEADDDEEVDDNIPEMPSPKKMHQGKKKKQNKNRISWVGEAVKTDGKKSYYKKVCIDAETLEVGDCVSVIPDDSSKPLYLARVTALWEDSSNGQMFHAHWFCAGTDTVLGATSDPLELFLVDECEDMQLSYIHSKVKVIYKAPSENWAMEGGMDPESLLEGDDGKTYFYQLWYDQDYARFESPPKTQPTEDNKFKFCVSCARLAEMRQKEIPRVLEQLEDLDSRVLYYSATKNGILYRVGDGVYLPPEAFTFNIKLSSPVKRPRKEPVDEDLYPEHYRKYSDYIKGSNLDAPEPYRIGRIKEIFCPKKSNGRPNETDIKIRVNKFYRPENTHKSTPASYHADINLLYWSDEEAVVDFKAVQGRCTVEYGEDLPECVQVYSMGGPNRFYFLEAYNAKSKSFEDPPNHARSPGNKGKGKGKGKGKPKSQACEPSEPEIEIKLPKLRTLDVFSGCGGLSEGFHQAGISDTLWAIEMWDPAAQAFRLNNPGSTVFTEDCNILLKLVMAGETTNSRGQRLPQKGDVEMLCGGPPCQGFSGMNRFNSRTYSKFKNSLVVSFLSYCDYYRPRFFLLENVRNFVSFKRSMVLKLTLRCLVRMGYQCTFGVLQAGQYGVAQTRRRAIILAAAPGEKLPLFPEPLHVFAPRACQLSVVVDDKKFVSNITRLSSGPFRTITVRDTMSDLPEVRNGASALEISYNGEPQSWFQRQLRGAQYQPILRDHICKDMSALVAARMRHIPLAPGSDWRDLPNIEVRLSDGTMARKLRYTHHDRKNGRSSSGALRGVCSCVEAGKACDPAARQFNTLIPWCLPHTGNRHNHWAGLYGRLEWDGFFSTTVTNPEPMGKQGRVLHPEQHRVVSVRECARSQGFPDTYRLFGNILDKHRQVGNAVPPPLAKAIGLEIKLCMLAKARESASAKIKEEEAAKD

[3] = Solubility of the compound in RPMI-1640 medium; assay type: physicochemical
[4] = target: T1, DNA (cytosine-5)-methyltransferase 3A; experiment: Inhibition of human DNMT3A catalytic domain using AdoMet assessed as reduction of methylation in 5'-biotin/3' 6-carboxyfluorescein labeled DNA duplex at CpG site at 10 uM after 1 hr by fluorescence assay relative to control
[5] = target: T1, DNA (cytosine-5)-methyltransferase 3A; experiment: Inhibition of human DNMT3A catalytic domain using AdoMet assessed as reduction of methylation in 5'-biotin/3' 6-carboxyfluorescein labeled DNA duplex at CpG site at 32 uM after 1 hr by fluorescence assay relative to control
[6] = target: T2, DNA (cytosine-5)-methyltransferase 1; experiment: Inhibition of full length His-tagged human DNMT1 using SAM/[methyl-3H]SAM assessed as reduction of methylation in biotinylated hemimethylated DNA duplex at 32 uM after 1 hr by scintillation counting method relative to control
Homo sapiens [7] = species: Homo sapiens; experiment: Inhibition of DNMT in human KG1 cells assessed as luciferase gene driven CMV promoter demethylation by measuring fold increase in luciferase reactivation at 1 uM after 24 hrs by luciferase reporter gene assay relative to control; assay type: cell-based
How it was run: (§2)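 Leukemia KG-1 cells carrying a stable luciferase gene under a partially methylated CMV promoter, treated in 96-well plates for 24 h. Luciferase signal read by luminescence (Britelite); reactivation fold expressed as ratio to non-treated cells. Mean of three experiments with standard error.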

[8] = target: T2, DNA (cytosine-5)-methyltransferase 1; experiment: Inhibition of full length His-tagged human DNMT1 using SAM/[methyl-3H]SAM assessed as reduction of methylation in biotinylated hemimethylated DNA duplex after 1 hr by scintillation counting method; how it was run: as §1
Homo sapiens [9] = species: Homo sapiens; experiment: Inhibition of DNMT in human KG1 cells assessed as luciferase gene driven CMV promoter demethylation by measuring fold increase in luciferase reactivation at 5 uM after 24 hrs by luciferase reporter gene assay relative to control; assay type: cell-based; how it was run: as §2
Homo sapiens [10] = species: Homo sapiens; experiment: Inhibition of DNMT in human KG1 cells assessed as luciferase gene driven CMV promoter demethylation by measuring luciferase reactivation at 5 uM after 24 hrs by luciferase reporter gene assay; assay type: cell-based; how it was run: as §2
Homo sapiens [11] = species: Homo sapiens; experiment: Inhibition of DNMT in human KG1 cells assessed as luciferase gene driven CMV promoter demethylation by measuring luciferase reactivation at 1 uM after 24 hrs by luciferase reporter gene assay; assay type: cell-based; how it was run: as §2
Homo sapiens [12] = species: Homo sapiens; experiment: Inhibition of DNMT in human HCT116 cells assessed as demethylation of CDKN2A promoter at 100 nM after 7 days by COBRA analysis relative to control; assay type: cell-based
How it was run: (§3)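 HCT116 colon cancer cells in MEM with HEPES, L-glutamine and 10% FCS, 37 °C, 5% CO2; seeded 1 × 10^5/mL, treated for 3 or 7 days at 100 nM. Bisulfite-converted DNA amplified at the CDKN2A promoter, then digested with BsiEI at 60 °C for 90 min (COBRA); bands quantified on 2% agarose gel. Methylation given as ratio to untreated cells; at least two independent experiments, standard errors.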

Homo sapiens [13] = species: Homo sapiens; experiment: Inhibition of DNMT in human HCT116 cells assessed as demethylation of CDKN2A promoter at 100 nM after 3 days by COBRA analysis relative to control; assay type: cell-based; how it was run: as §3
Homo sapiens [14] = species: Homo sapiens; experiment: Inhibition of DNMT in human KG1 cells assessed as CpG site demethylation at CMV promoter at 1 uM after 24 hrs by NOMe-Seq method relative to control; assay type: cell-based
How it was run: (§4)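 CMV-luc KG-1 acute myeloid leukemia cells in RPMI-1640 with 10% FCS, seeded 2 × 10^5/mL and treated for 24 h at 1 or 5 μM. NOMe-Seq: bisulfite conversion, CMV promoter PCR (40 cycles), cloning and sequencing. CpG methylation and GpC accessibility expressed as ratio of percentage methylated cytosines in treated versus untreated sample.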

Homo sapiens [15] = species: Homo sapiens; experiment: Inhibition of DNMT in human KG1 cells assessed as increase in DNA accessibility by opening the chromatin at 1 uM after 24 hrs by NOMe-Seq method relative to control; assay type: cell-based; design: scale not given: the % may be the effect or the level left; how it was run: as §4
[16] = Binding affinity to 117 bp pBS DNA at 0.01 to 10 uM after 15 mins using 3'-end labeled using alpha-[32P]-dATP by DNase I footprinting assay
Homo sapiens [17] = species: Homo sapiens; experiment: Inhibition of DNMT in human KG1 cells assessed as CpG site demethylation at CMV promoter at 5 uM after 24 hrs by NOMe-Seq method relative to control; assay type: cell-based; how it was run: as §4
KG-1 = experiment: Toxicity in human KG1 cells assessed as effect on cell viability at 5 uM after 24 hrs by ATPLite assay; assay type: cell-based; settings: kg-1, 24 h
Homo sapiens [18] = species: Homo sapiens; experiment: Inhibition of DNMT in human KG1 cells assessed as nucleosome occupancy at CMV promoter by measuring increase in luciferase signal at 5 uM after 24 hrs by NOMe-Seq method relative to control; assay type: cell-based
[19] = Binding affinity to 265 bp pBS DNA at 0.01 to 10 uM after 15 mins using 3'-end labeled using alpha-[32P]-dATP by DNase I footprinting assay
Homo sapiens [20] = species: Homo sapiens; experiment: Inhibition of DNMT in human KG1 cells assessed as increase in DNA accessibility by opening the chromatin at 5 uM after 24 hrs by NOMe-Seq method relative to control; assay type: cell-based; design: scale not given: the % may be the effect or the level left; how it was run: as §4
[21] = Binding affinity to 5'-TATATACGTACGGTGTTTTCACCGTACGTATATA-3' CpG site hairpin duplex DNA (unknown origin) assessed as change in melting temperature at 10 uM
[22] = Binding affinity to 5'-TATATACGTACTGTGTTTTCACAGTACGTATATA-3' CpG site hairpin duplex DNA (unknown origin) assessed as change in melting temperature at 10 uM
Homo sapiens [23] = species: Homo sapiens; experiment: Inhibition of DNMT in human KG1 cells assessed as luciferase gene driven CMV promoter demethylation by measuring luciferase reactivation at 0.1 uM after 24 hrs by luciferase reporter gene assay; assay type: cell-based; how it was run: as §2
Homo sapiens [24] = species: Homo sapiens; experiment: Inhibition of DNMT in human HCT116 cells assessed as induction of CDKN2A mRNA expression at 100 nM after 7 days by RT qPCR method relative to control; assay type: cell-based
How it was run: (§5)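 HCT116 cells seeded 1 × 10^5/mL and exposed to 100 nM for 3 or 7 days. CDKN2A mRNA quantified by RT-qPCR with SYBR chemistry: 95 °C 30 s, then 40 cycles of 95 °C 5 s and 60 °C 30 s, followed by a melt curve. Expressed as fold change relative to untreated cells; at least two independent experiments, standard errors.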

Homo sapiens [25] = species: Homo sapiens; experiment: Inhibition of DNMT in human HCT116 cells assessed as induction of CDKN2A mRNA expression at 100 nM after 3 days by RT qPCR method; assay type: cell-based; how it was run: as §5

Compound	EC50 [1] [µM]	inhibition [2] [%]	inhibition [4] [%]	inhibition [5] [%]	inhibition [6] [%]	fold change (FC) (Homo sapiens [7])	EC50 [8] [µM]	fold change (FC) (Homo sapiens [9])	inhibition (Homo sapiens [12]) [%]	inhibition (Homo sapiens [13]) [%]	inhibition (Homo sapiens [17]) [%]	Activity (KG-1)	fold change (FC) (Homo sapiens [18])	Activity (Homo sapiens [20]) [%]	other results
c1ccc2c(NCCNc3ncnc4cc(OCC5CCN(CCNc6ccnc7ccccc67)CC5)ccc34)cccc2c1	0.3	94	91	90	86	4	20	4	–	–	–	–	–	–	solubility [3]: Soluble
c1ccc(CCCNc2ncnc3cc(OCC4CCN(CCNc5cccc6ccccc56)CC4)ccc23)cc1	–	0	0	0	0	–	–	–	–	–	–	–	–	–	inhibition (Homo sapiens [10]): inactive; inhibition (Homo sapiens [11]): inactive
Nc1ncn([C@H]2C[C@H](O)[C@@H](CO)O2)c(=O)n1	–	–	–	–	–	–	–	–	80	60	–	–	–	–	inhibition (Homo sapiens [14]): 50%; Activity (Homo sapiens [15]): 120%
c1ccc(CCCNc2ncnc3cc(OCC4CCN(CCNc5ccnc6ccccc56)CC4)ccc23)cc1	4.4	91	81	98	25	4	46	4	42	32	33	Non-Toxic	4.7	77	Activity [16]: inactive; Activity [19]: inactive; Activity [21]: inactive; Activity [22]: inactive
c1ccc(-c2ccc(CNc3ncnc4cc(OCC5CCN(CCNc6ccnc7ccccc67)CC5)ccc34)cc2)cc1	1.1	69	86	83	24	4	100	4	71	20	52	Non-Toxic	4.2	87	inhibition (Homo sapiens [23]): Active; fold change (FC) (Homo sapiens [24]): 13; Activity (Homo sapiens [25]): inactive
